The results in this text go back to ChEMBL document CHEMBL1139941, “Development of 6-benzyl substituted 4-aminocarbonyl-1,4-diazepane-2,5-diones as orally active human chymase inhibitors” (Bioorg Med Chem Lett, 2007).

For orientation: half-life means how long it takes for the measured level to halve. As a reminder, the IC50 is the concentration needed to halve the response being measured. As usually defined, the inhibition in vivo is the change of the read-out against control, counted positive when it falls. Lower therefore signals a weak effect.

Data set [1] is described as follows: Stability in aqueous solution in pH 7 at 10 uM. In kind it is physicochemical. The gist of the method: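 Compound at 10 µM incubated at 37 °C in 0.1 M phosphate buffer, pH 7.0, sampled at 0, 4 and 8 h; fraction remaining quantified by HPLC and reported as half-life.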
Data set [2] is described as follows: Inhibition of bovine alpha chymotrypsin. The arrangement: species or system Bos taurus.
The next data set deals with T1, Cathepsin G (Homo sapiens, UniProt P08311).
T1 sequence (P08311 whole entry): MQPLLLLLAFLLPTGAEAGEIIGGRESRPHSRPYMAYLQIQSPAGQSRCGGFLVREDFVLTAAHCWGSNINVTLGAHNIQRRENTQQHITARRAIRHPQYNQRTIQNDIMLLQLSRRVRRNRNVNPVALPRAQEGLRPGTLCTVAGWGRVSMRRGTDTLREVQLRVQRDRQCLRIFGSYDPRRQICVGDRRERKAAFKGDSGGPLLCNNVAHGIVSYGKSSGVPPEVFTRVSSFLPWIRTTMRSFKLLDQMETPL
Briefly: Inhibition of human cathepsin G.

A short description of data set [3]: Inhibition of bovine trypsin. Also noted: species or system Bos taurus.
Data set [4] is described as follows: Inhibition of human elastase.
In data set [5] the test system is Mus musculus. Nature of the data set: Inhibition of DNFB-induced ear edema in mouse chronic dermatitis model at 10 mg/kg, po after 24 hrs relative to control. In kind it is functional. The gist of the method:
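Mouse chronic dermatitis model: DNFB painted repeatedly; compound dosed orally at 10 mg/kg once daily throughout the experimental period. Ear thickness read 24 h after the sixth DNFB painting; inhibition ratio calculated versus vehicle, significance by Student's t test.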

The next data set has as its target T2, Chymase (Homo sapiens, UniProt P23946).
T2 sequence (P23946 whole entry): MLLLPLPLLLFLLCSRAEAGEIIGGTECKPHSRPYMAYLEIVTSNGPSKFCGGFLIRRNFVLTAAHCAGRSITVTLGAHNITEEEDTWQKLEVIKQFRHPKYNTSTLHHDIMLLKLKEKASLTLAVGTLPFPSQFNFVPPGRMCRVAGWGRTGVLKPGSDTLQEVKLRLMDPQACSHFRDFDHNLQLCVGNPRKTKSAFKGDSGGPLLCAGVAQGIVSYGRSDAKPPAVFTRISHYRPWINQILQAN
Briefly: Inhibition of human recombinant chymase.

Data set [6] has as its system Mus musculus. Nature of the data set: Inhibition of DNFB-induced ear edema in mouse chronic dermatitis model at 10 mg/kg, ip after 24 hrs relative to control. In kind it is functional. To be noted: route intraperitoneal. The gist of the method: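 Chronic dermatitis in mice induced by repeated DNFB painting; intraperitoneal dosing at 10 mg/kg once daily over the experimental period. Ear thickness measured 24 h after sixth DNFB application, expressed as inhibition ratio against vehicle group; Student's t test.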

Turning to `CC[C@@H](NC(=O)N1CC(=O)NC[C@H](Cc2cc(Cl)ccc2OC)C1=O)c1ccc(C(=O)O)c(N)c1`, in data set [1], the half-life at 10 µM is 6.1 h. For the same compound, the IC50 in data set [2] is 23 µM; on Cathepsin G, 28 µM; in data set [3], > 100 µM; in data set [4], > 100 µM. In the data set on Mus musculus [5], this compound yielded an inhibition in vivo at 10 mg/kg of 35.8%.
`COc1ccc(Cl)cc1CC1CNC(=O)CN(C(=O)NC(C)c2ccccc2)C1=O` (centres undefined) gave a half-life at 10 µM in data set [1] of 6.2 h.
As to `COc1ccc(Cl)cc1CC1CNC(=O)CN(C(=O)NC(c2ccccc2)c2ccccc2)C1=O` (racemic), the IC50 at Chymase was > 100 µM. In addition, the half-life at 10 µM in data set [1] is 16.5 h.
Compound `CCC(NC(=O)N1CC(=O)NCC(Cc2cc(Cl)ccc2OC)C1=O)c1ccccc1` (centres undefined) had a half-life at 10 µM in data set [1] of 6.3 h.
On the same count and under the same terms, the figure for `CCCC(NC(=O)N1CC(=O)NCC(Cc2cc(Cl)ccc2OC)C1=O)c1ccccc1` (centres undefined) is 7.6 h.
For the compound `C[C@]12C=CC(=O)C=C1CC[C@@H]1[C@@H]2[C@@H](O)C[C@@]2(C)[C@H]1CC[C@]2(O)C(=O)CO` [PREDNISOLONE], the inhibition in vivo at 10 mg/kg with Mus musculus [6] turned out to be 54.6%.
In the case of `CC[C@@H](NC(=O)N1CC(=O)NC[C@@H](Cc2cc(Cl)ccc2OC)C1=O)c1cccc(C(=O)O)c1`, in data set [1], the half-life at 10 µM was 7.4 h. The IC50 in data set [2] was 56 µM; against Cathepsin G it was 8 µM; in data set [3], > 100 µM; in data set [4] it was > 100 µM. The compound also displayed an inhibition in vivo at 10 mg/kg with Mus musculus [5] of 22.9%.
On to `COc1ccc(Cl)cc1CC1CNC(=O)CN(C(=O)NCc2ccccc2)C1=O` (racemic), for which the half-life at 10 µM in data set [1] was 6.8 h.
Turning to `CC[C@@H](NC(=O)N1CC(=O)NC[C@@H](Cc2cc(Cl)ccc2OC)C1=O)c1ccc(C(=O)O)c(N)c1`, in data set [1], the half-life at 10 µM was 6.7 h. Further, the IC50 in data set [2] is > 100 µM; at Cathepsin G, 16 µM; in data set [3], > 100 µM; in data set [4], > 100 µM. In the data set with Mus musculus [5], this compound showed an inhibition in vivo at 10 mg/kg of 29.7%.
On to `COc1ccc(Cl)cc1CC1CNC(=O)CN(C(=O)N(C)Cc2ccccc2)C1=O` (racemic), for which the half-maximal inhibitory concentration (IC50) on Chymase is > 100 µM. Further, in data set [1], the half-life at 10 µM is > 48 h.
In data set [1], `COc1ccc(Cl)cc1CC1CNC(=O)CN(C(=O)NCCc2ccccc2)C1=O` (racemic) showed a half-life at 10 µM of 12.9 h.
On the same count and under the same terms, the figure for `COc1ccc(Cl)cc1CC1CNC(=O)CN(C(=O)NC(c2ccccc2)C(C)C)C1=O` (centres undefined) is 8 h.
